From ChEMBL document CHEMBL1142402, “Synthesis of curcumin mimics with multidrug resistance reversal activities” (Bioorg Med Chem, 2008)
The source made the active and inactive calls. The calls are words filed in the database; no cut-off is given here.

Key:
[1] = Cytotoxicity against multidrug resistant P-gp expressing human KBV20C cells assessed as cell viability at 10 uM after 48 hrs by MTS assay; format: functional; conditions: read-out: Activity
Summary of the method: (§1)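 KB (P-gp-negative) and KBV20C (P-gp-expressing) cells were grown in RPMI 1640 with 10% FBS and 1% penicillin/streptomycin. KBV20C cells were maintained with 20 nM vincristine. Cells were exposed to each compound at 10 µM for 48 h. Viability (%) was read by MTS. Values are means ± standard deviation of three experiments.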

[2] = Cytotoxicity against multidrug resistant P-gp expressing human KBV20C cells assessed as cell viability in presence of paclitaxel by MTS assay; format: functional, cell-based
[3] = Cytotoxicity against multidrug resistant P-gp expressing human KBV20C cells assessed as cell viability in presence of vincristine by MTS assay; format: functional, cell-based
[4] = test system: KB; assay: Cytotoxicity against human KB cells assessed as cell viability at 10 uM after 48 hrs by MTS assay; format: functional; conditions: read-out: Activity; summary of the method: as §1
[5] = test system: KBV20C; assay: Inhibition of Pgp in multidrug resistant human KBV20C cells assessed as increase in intracellular accumulation of Rh123; format: cell-based
Summary of the method: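 They were then incubated a further 3 h with Rh123 and washed with PBS. Mean intracellular Rh123 fluorescence was measured by flow cytometry and expressed relative to control. Values are means ± SD of three independent experiments, compared by Student's t-test.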

[6] = Cytotoxicity against multidrug resistant P-gp expressing human KBV20C cells assessed as cell viability after 48 hrs by MTS assay; format: functional, cell-based
[7] = test system: KB; assay: Cytotoxicity against human KB cells assessed as cell viability after 48 hrs by MTS assay; format: functional, cell-based

| Structure (SMILES) | viability at 10 µM [1] [%] | IC50 [2] [nM] | IC50 [3] [nM] | viability at 10 µM [4] [%] | Activity [5] | IC50 [6] [µM] | IC50 [7] [nM] |
| --- | --- | --- | --- | --- | --- | --- | --- |
| COc1cc(/C=C/C(=O)c2cccc(NC(=O)c3c(Cl)cccc3Cl)c2)ccc1O | 75.3 | 100 | 1230 | 93.7 | – | – | – |
| COC(=O)CC(=O)Nc1cccc(C(=O)/C=C/c2ccc(O)c(OC)c2)c1 | 106 | 320 | 3810 | 72.9 | – | – | – |
| COc1cc(/C=C/C(=O)c2cccc(NC(=O)c3ccc(Cl)c(Cl)c3)c2)ccc1O | 72.6 | 26 | 850 | 78.3 | Active | – | – |
| COc1cc(/C=C/C(=O)c2cccc(NC(C)=O)c2)ccc1O | 92.4 | 720 | 1260 | 98.2 | – | – | – |
| COc1cc(/C=C/C(=O)c2cccc(N)c2)ccc1O | 99.4 | 830 | 1260 | 97.6 | – | – | – |
| COc1cc(/C=C/C(=O)c2cccc(NC(=O)C(C)C)c2)ccc1O | 67.7 | 240 | 2920 | 67.5 | – | – | – |
| CC(=O)O[C@H]1C(=O)[C@@]2(C)[C@H]([C@H](OC(=O)c3ccccc3)[C@]3(O)C[C@H](OC(=O)[C@H](O)[C@@H](NC(=O)c4ccccc4)c4ccccc4)C(C)=C1C3(C)C)[C@]1(OC(C)=O)CO[C@@H]1C[C@@H]2O [PACLITAXEL] | – | – | – | – | – | 1.44 | 4.2 |
| CCOC(=O)C(=O)Nc1cccc(C(=O)/C=C/c2ccc(O)c(OC)c2)c1 | 103 | 1090 | 3310 | 84.7 | – | – | – |
| COc1cc(/C=C/C(=O)c2cccc(NC(=O)c3ccco3)c2)ccc1O | 77.6 | 210 | 1440 | 60.2 | – | – | – |
| COc1ccc(CCN(C)CCC[C@](C#N)(c2ccc(OC)c(OC)c2)C(C)C)cc1OC | – | – | – | – | Active | – | – |
| COc1cc(/C=C/C(=O)CC(=O)/C=C/c2ccc(O)c(OC)c2)ccc1O [CURCUMIN] | 93.1 | 420 | 820 | 89.2 | – | – | – |
| CC[C@]1(O)C[C@H]2CN(CCc3c([nH]c4ccccc34)[C@@](C(=O)OC)(c3cc4c(cc3OC)N(C=O)[C@H]3[C@@](O)(C(=O)OC)[C@H](OC(C)=O)[C@]5(CC)C=CCN6CC[C@]43[C@@H]65)C2)C1 [VINCRISTINE] | – | – | – | – | – | 5.72 | 7.9 |
| COc1cc(/C=C/C(=O)c2cccc(NC(=O)c3ccccc3)c2)ccc1O | 85.5 | 420 | 3820 | 89.5 | – | – | – |
| COc1cc(/C=C/C(=O)c2cccc(NC(=O)c3ccc(Cl)cc3Cl)c2)ccc1O | 94.6 | 45 | 720 | 98.3 | – | – | – |
| COc1cc(/C=C/C(=O)c2cccc(NC(=O)c3ccc(Cl)cc3)c2)ccc1O | 96.6 | 63 | 480 | 95.7 | Active | – | – |
| COc1cc(/C=C/C(=O)c2cccc(NC(=O)c3cc(Cl)cc(Cl)c3)c2)ccc1O | 70.3 | 22 | 410 | 68.7 | Active | – | – |
| COc1cc(/C=C/C(=O)c2cccc(NC(=O)c3cccs3)c2)ccc1O | 83.6 | 180 | 1410 | 74.7 | – | – | – |
| CCCC(=O)Nc1cccc(C(=O)/C=C/c2ccc(O)c(OC)c2)c1 | 80.8 | 210 | 2890 | 77.1 | – | – | – |
